The source of these data is PubChem BioAssay AID463111 (Johns Hopkins Ion Channel Center, 2010).

About 2,800 (0.9%) of roughly 310,000 compounds were called active.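 Rule for the calls: active = B-score of the integrated calcium signal more than 4 SD below the library mean, with starting fluorescence not abnormally high; inactive = the rest.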 Only a selection was taken, and actives are over-represented in it overall.

A short description of the experiment: RGS4 potentiators or activators, primary screen, cell-based, HEK293 M3R inducible RGS4, calcium flux (AID 463111).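 For B-score: negative B-score means reduced calcium response which marks RGS4 activation or potentiation.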 The settings on record: HEK293 M3R/inducible RGS4, carbachol calcium flux Fluo4, at 10 µM; active compounds read low. In outline:
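Material: Inducible-RGS4 HEK293 cells carrying M3 receptor; also added: carbachol at ECmax as muscarinic agonist stimulus; incubation: compound preincubation 20 min at room temperature before agonist; signal: Fluo4-AM (2 µM) calcium-flux fluorescence, kinetic read; measure: integrated calcium ratio converted to B score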
A general note: A change in cytosolic calcium serves as a functional read-out for many receptors and channels.
On to `COc1cccc(C(=O)N/N=C(\C)c2cccc(NC(=O)c3ccc(F)cc3)c2)c1OC`, for which the B-score was -7.56 (active).

Take `Cc1ccc(-n2[nH]c(C)c(/C=N/N3C(=O)c4cccc5cccc(c45)C3=O)c2=O)cc1`: the B-score is -9.28 (active).

For `NC(=O)Nc1ccccc1C(=O)NCCc1ccccc1`, the B-score entry is “inactive”.

In the case of `COc1cc(NC(=S)NCCSc2ccc(C)cc2)cc(OC)c1`, the B-score entry is “inactive”.

For the molecule `O=C(O)CC(SCC(=O)Nc1ccc(Br)cc1)C(=O)O` (stereo unspecified), the B-score entry is “inactive”.

Take `Cc1ccc(NC(=O)COc2ccc(/C=C3/NC(=O)NC3=O)cc2)cc1`: the B-score entry was “inactive”.

Turning to `COc1ccc(/C=C/C(=O)c2ccc(NS(=O)(=O)c3ccc(C)cc3)cc2)cc1O`, the B-score result was “inactive”.

For the molecule `O=C(O)CSc1c2c(nc3cc(C(=O)Nc4cccc(C(F)(F)F)c4)ccc13)CCCC2`, the B-score result was “inactive”.

On to `Cc1ccc(S(=O)(=O)NCc2ccc(C(=O)NC3CCC(C)CC3)cc2)cc1` (stereo unspecified), for which the B-score entry was “inactive”.

For `COC(=O)c1sc(-c2ccc(C(C)(C)C)cc2)cc1NC(=O)/C=C/C(=O)O`, the B-score is -8.52 (active).

Turning to `CCCCCCCC(=O)NC(Nc1ccccc1OC)C(Cl)(Cl)Cl` (stereo unspecified), the B-score is -8.57 (active).

Take `Cc1cccc(NS(=O)(=O)c2ccc(C(=O)NCC(C)(C)N3CCOCC3)cc2)c1C`: the B-score entry was “inactive”.

For `CCC(C)Sc1nc2c(c(=O)[nH]c(=O)n2C)n1CC(O)COc1cccc2ccccc12` (stereo unspecified), the B-score entry was “inactive”.

With `Cc1ccc(-c2nn(-c3ccccc3)cc2/C=C2\SC(=S)N(CCCCCC(=O)O)C2=O)o1`, the B-score was -7.93 (active).

With `Cc1ccc(NC(=O)c2oc3ccccc3c2C)c([N+](=O)[O-])c1`, the B-score entry is “inactive”.

`COCCCNS(=O)(=O)c1cccc(S(=O)(=O)c2cccc(S(=O)(=O)NCCCOC)c2)c1`: the B-score result was “inactive”.

On to `COCCCNC(=S)NC(=O)c1ccccc1`, for which the B-score result was “inactive”.

With `Clc1ccc(-c2ncc3ccccn23)c(Cl)c1`, the B-score entry was “inactive”.

As to `COC(=O)c1ccc(COc2ccc(/C=C/C(=O)c3ccc(OC)c(CSCC(=O)O)c3)cc2OC)cc1`, the B-score result was “inactive”.

On to `O=C(Oc1ccc(-c2nnco2)cc1)c1ccc(F)c(S(=O)(=O)N2CCOCC2)c1`, for which the B-score was -7.43 (active).

Consider `O=C(CCCOc1ccc(Cl)cc1Cl)NNC(=O)C1CCC1`, for which the B-score result is “inactive”.

As for `O=C(O)c1ccc(Cn2c(=S)[nH]c3cc(Cl)ccc3c2=O)cc1`, the B-score entry is “inactive”.

Take `CCCN(c1ccc(C)cc1)c1nc(=O)c2cccnc2s1`: the B-score entry is “inactive”.

Regarding `CC1=C(C(=O)N(C)C)C(c2ccccc2OC(F)F)NC(=O)N1` (stereo unspecified), the B-score result is “inactive”.

On to `O=C(NNC(=S)NCc1ccco1)C(c1ccccc1)c1ccccc1`, for which the B-score entry is “inactive”.

`CC(=O)c1ccc(S(=O)(=O)Nc2ccc(C(=O)NCC(c3ccccc3)N(C)C)cc2)cc1` (stereo unspecified): the B-score result is “inactive”.

`CCn1c(SC)nc(O)c(C(c2ccc(OC)c(O)c2)c2c(O)nc(SC)n(CC)c2=O)c1=O`: the B-score result is “inactive”.

For `O=C(N/N=C/c1cccc(O)c1)c1cc2c(ccc3ccccc32)o1`, the B-score result is “inactive”.

Take `FC(F)(F)c1cnc(Oc2ccccc2-c2nnc(-c3ccc(Cl)cc3)o2)c(Cl)c1`: the B-score result was “inactive”.

With `CN1CCC(OC(=O)COc2ccc(Cl)cc2Cl)CC1`, the B-score is -7.11 (active).

For `CCOC(=O)c1csc(CCNC(=O)c2oc3c(Cl)cc(C)cc3c2C)n1`, the B-score entry is “inactive”.

For the molecule `COc1ccc(-c2csc3ncnc(Oc4ccc5c(C)cc(=O)oc5c4)c23)cc1`, the B-score result is “inactive”.

Take `O=C(NCCc1ccccn1)c1cc(C(=O)C2CCCCC2)c[nH]1`: the B-score result was “inactive”.

As to `O=C(NCCCN1CCOCC1)c1ccc2c(c1)N(Cc1cccc(F)c1)C(=O)c1ccccc1S2`, the B-score entry is “inactive”.

For `CC(C)OC(=O)c1sc2nc3c(cc2c1N)C(=O)CCC3`, the B-score result is “inactive”.

`Cc1ccc(C)c(N2CCN(C(=O)CCCn3c(=O)c4cccn4c4cccnc43)CC2)c1`: the B-score was -7.65 (active).

On to `CCCc1ccc(OCc2ccc(C(=O)N/N=C/c3cccc([N+](=O)[O-])c3)o2)c(OC)c1`, for which the B-score result was “inactive”.

In the case of `Cc1cccc(C(C)C)c1NC(=O)COC(=O)C1CC(=O)N(Cc2ccccc2)C1` (stereo unspecified), the B-score result was “inactive”.

As to `CC(C)c1nnc(NC(=O)COC(=O)/C=C/c2ccc([N+](=O)[O-])cc2)s1`, the B-score entry is “inactive”.

With `CCCN1CCN(C(=O)CCCNC(=O)c2ccc(Cl)cc2)CC1`, the B-score result was “inactive”.

Turning to `CC(C)c1ccccc1OCC(O)CN(CC(O)COc1cccc2ccccc12)C(C)C` (stereo unspecified), the B-score is -10 (active).

Regarding `Cc1nn(Cc2ccc(C(=O)N3N=C(C(F)F)CC3(O)C(F)F)cc2)c(C)c1[N+](=O)[O-]` (stereo unspecified), the B-score result was “inactive”.

For `CC1=C(C(=O)OC2CCCCC2)C(c2cccnc2)n2ncnc2N1` (stereo unspecified), the B-score entry was “inactive”.

On to `COc1cccc(C(=O)OCc2cc(=O)oc3c(C)c(C)ccc23)c1OC`, for which the B-score entry is “inactive”.

For the molecule `COc1ccccc1NC(=O)N1CCCC1C(=O)NCc1cccs1` (stereo unspecified), the B-score entry is “inactive”.

As for `CCC1CCCCN1CCCNC(=O)c1cc2c(Cl)nc3ccccc3c2s1` (stereo unspecified), the B-score was -8.65 (active).

`Cc1onc(-c2c(F)cccc2Cl)c1C(=O)N(C)CC(=O)Nc1cccc(F)c1`: the B-score entry was “inactive”.

As to `O=C(NC(=O)c1cc(OCC(F)(F)F)ccc1OCC(F)(F)F)Nc1ccccc1`, the B-score result was “inactive”.

Take `O=C(CN1CCCCCC1)Nc1ccc(S(=O)(=O)N2CCCCC2)cc1`: the B-score was -8.13 (active).

Consider `Cc1cc2c(cc1S(=O)(=O)CCC(=O)NCc1ccccc1)OCC(=O)N2`, for which the B-score entry was “inactive”.

Regarding `CCCCOc1ccc(C(C)(O)CCN2CCOCC2)cc1` (stereo unspecified), the B-score result was “inactive”.

As for `Cc1c(NC(=O)Nc2cccc([N+](=O)[O-])c2)c(=O)n(-c2ccccc2)n1C`, the B-score result is “inactive”.

In the case of `Cc1ccc(OCC(=O)NC(C)c2ccccc2)cc1C` (stereo unspecified), the B-score result was “inactive”.

`Cc1[nH]n(-c2cccc(Cl)c2)c(=O)c1/C=N/n1c(C)nc2ccccc2c1=O`: the B-score result is “inactive”.

Consider `COc1ccc(CN2CCCC(C(=O)c3ccc(Cl)cc3)C2)cc1Cn1cncn1` (stereo unspecified), for which the B-score is -10.3 (active).

`Cc1ccc(C)c(N2CCN(C(=O)Cn3ncn4cccc4c3=O)CC2)c1`: the B-score result is “inactive”.

In the case of `Cc1cc(-c2nnc(SCC(=O)Nc3ccc(F)cc3)n2N)n[nH]1`, the B-score result is “inactive”.

With `O=C(CN1CCCCCC1)Nc1ccc(Br)cc1[N+](=O)[O-]`, the B-score entry is “inactive”.

Turning to `CCCCn1c(N)c(N(CC)C(=O)c2ccc(N(C)S(=O)(=O)c3ccc(C)cc3)cc2)c(=O)[nH]c1=O`, the B-score entry is “inactive”.

For `Cc1cccc2c1-c1sc(C(=O)NCCCN3CCc4ccccc4C3)cc1CO2`, the B-score is -7.27 (active).

On to `O=C1/C(=C\c2ccsc2)NC(=S)N1c1ccccc1`, for which the B-score result is “inactive”.

`C=CCNC(=O)c1ccccc1SCc1c(C)noc1C`: the B-score result was “inactive”.

For the molecule `COc1ccc(NC(=O)c2sc3nc(C)nc(N4CCN(c5ccccn5)CC4)c3c2C)c(OC)c1`, the B-score result was “inactive”.

As to `Cc1cc(C)cc(NS(=O)(=O)c2ccc(F)cc2)c1`, the B-score result was “inactive”.

`CN1C2CCC1CC(NC(=O)c1ccc([N+](=O)[O-])cc1)C2` (stereo unspecified): the B-score result was “inactive”.

As to `CCn1ccnc1CN1CCCC(C(=O)c2ccc3c4c(cccc24)CC3)C1` (stereo unspecified), the B-score result is “inactive”.
